Consider 1 compound from ChEMBL document CHEMBL4270638, “Sulfonyl-containing phenyl-pyrrolyl pentane analogues: Novel non-secosteroidal vitamin D receptor modulators with favorable physicochemical properties, pharmacokinetic properties and anti-tumor activity” (Eur J Med Chem, 2018).

Activity calls are given as the source filed them. The rule behind the calls is not given here.

The subject of data set [1] is MCF7. The experiment in a line: Cell cycle arrest in human MCF7 cells expressing scrambled siRNA assessed as accumulation at G0/G1 phase at 1 uM after 24 hrs by propidium iodide staining based flow cytometry (reference value: 49.28%). In kind it is functional. (In general: A flow cytometer gives signals particle by particle.)
Data set [2] concerns MCF7. The experiment in a line: Cell cycle arrest in human MCF7 cells expressing scrambled siRNA assessed as accumulation at G2/M phase at 1 uM after 24 hrs by propidium iodide staining based flow cytometry (reference value: 19.6%). The data set is classed as functional.
The subject of data set [3] is MCF7. The experiment in a line: Cell cycle arrest in human MCF7 cells expressing scrambled siRNA assessed as accumulation at S phase at 1 uM after 24 hrs by propidium iodide staining based flow cytometry (reference value: 29.79%). In kind it is functional.
Data set [4] deals with MCF7. The experiment in a line: Cell cycle arrest in human MCF7 cells expressing VDR siRNA assessed as accumulation at G0/G1 phase at 1 uM after 24 hrs by propidium iodide staining based flow cytometry (reference value: 49.17%). In kind it is functional.
Data set [5] has as its system MCF7. The experiment in a line: Cell cycle arrest in human MCF7 cells expressing VDR siRNA assessed as accumulation at G2/M phase at 1 uM after 24 hrs by propidium iodide staining based flow cytometry (reference value: 17.57%). The data set is classed as functional.
Data set [6] deals with MCF7. The experiment in a line: Cell cycle arrest in human MCF7 cells expressing VDR siRNA assessed as accumulation at S phase at 1 uM after 24 hrs by propidium iodide staining based flow cytometry (reference value: 32%). The data set is classed as functional.
For data set [7], the system named is MCF7. The experiment in a line: Induction of apoptosis in human MCF7 cells expressing scrambled siRNA assessed as live cells at 1 uM after 24 hrs by Annexin-V-FITC/propidium iodide staining based flow cytometry (reference value: 97.93%). The data set is classed as functional.
Data set [8] concerns MCF7. The experiment in a line: Induction of apoptosis in human MCF7 cells expressing scrambled siRNA assessed as early apoptotic cells at 1 uM after 24 hrs by Annexin-V-FITC/propidium iodide staining based flow cytometry (reference value: 0.93%). The data set is classed as functional.
In data set [9] the test system is MCF7. The experiment in a line: Induction of apoptosis in human MCF7 cells expressing scrambled siRNA assessed as late apoptotic cells at 1 uM after 24 hrs by Annexin-V-FITC/propidium iodide staining based flow cytometry (reference value: 0.98%). The data set is classed as functional.
In data set [10] the test system is MCF7. The experiment in a line: Induction of apoptosis in human MCF7 cells expressing scrambled siRNA assessed as necrotic cells at 1 uM after 24 hrs by Annexin-V-FITC/propidium iodide staining based flow cytometry (reference value: 0.16%). The data set is classed as functional.
Data set [11] relates to MCF7. The experiment in a line: Induction of apoptosis in human MCF7 cells expressing VDR siRNA assessed as live cells at 1 uM after 24 hrs by Annexin-V-FITC/propidium iodide staining based flow cytometry (reference value: 98.35%). The data set is classed as functional.
Data set [12] concerns MCF7. The experiment in a line: Induction of apoptosis in human MCF7 cells expressing VDR siRNA assessed as early apoptotic cells at 1 uM after 24 hrs by Annexin-V-FITC/propidium iodide staining based flow cytometry (reference value: 0.49%). The data set is classed as functional.
The subject of data set [13] is MCF7. The experiment in a line: Induction of apoptosis in human MCF7 cells expressing VDR siRNA assessed as late apoptotic cells at 1 uM after 24 hrs by Annexin-V-FITC/propidium iodide staining based flow cytometry (reference value: 1.01%). In kind it is functional.
The test system of data set [14] is MCF7. The experiment in a line: Induction of apoptosis in human MCF7 cells expressing VDR siRNA assessed as necrotic cells at 1 uM after 24 hrs by Annexin-V-FITC/propidium iodide staining based flow cytometry (reference value: 0.15%). In kind it is functional.
Data set [15] deals with MCF7. The experiment in a line: Antitumor activity against human MCF7 cells xenografted in Balb/c nude mouse assessed as increase in p21 expression at […], ip administered three times a week for three weeks starting from day 7 after tumor cell inoculation by immunohistochemical analysis. The data set is classed as functional, organism-based. The essentials:
(§1)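 Orthotopic MCF-7 fat-pad xenografts in nude mice, as above. Dosing ip three times weekly for three weeks. Tumours fixed 24 h in 4% neutral buffered paraformaldehyde, paraffin-embedded and cut at 5 µm. Sections dewaxed with antigen retrieval, peroxidase quenched with 3% H2O2 for 10 min, then immunostained for p21, p27 and Bax.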
On the technique in general: In xenograft studies the graft and the host belong to different species.

The subject of data set [16] is MCF7. The experiment in a line: Antitumor activity against human MCF7 cells xenografted in Balb/c nude mouse assessed as increase in p27 expression at […], ip administered three times a week for three weeks starting from day 7 after tumor cell inoculation by immunohistochemical analysis. The data set is classed as functional, organism-based. In a few lines:
as §1

Data set [17] deals with MCF7. The experiment in a line: Antitumor activity against human MCF7 cells xenografted in Balb/c nude mouse assessed as increase in Bax expression at […], ip administered three times a week for three weeks starting from day 7 after tumor cell inoculation by immunohistochemical analysis. The data set is classed as functional, organism-based. The essentials: as §1

Data set [18] concerns Mus musculus. The experiment in a line: Hypercalcemic effect in Balb/c nude mouse xenografted with human MCF7 cells assessed as effect on serum calcium level at 0.5 ug/kg, ip administered three times a week for three weeks starting from day 7 after tumor cell inoculation measured on day 27 (reference value: 0.6 umol/ml). The following applies: in vivo.
Data set [19] concerns Mus musculus. The experiment in a line: Hypercalcemic effect in Balb/c nude mouse xenografted with human MCF7 cells assessed as effect on serum calcium level at 0.5 ug/kg, ip administered three times a week for three weeks starting from day 7 after tumor cell inoculation measured on day 17 during compound dosing (reference value: 0.6 umol/ml). The following applies: in vivo.

Regarding `C=C1/C(=C\C=C2/CCC[C@]3(C)[C@@H]([C@H](C)CCCC(C)(C)O)CC[C@@H]23)C[C@@H](O)C[C@@H]1O` [CALCITRIOL], the Activity is 55.16% in the data set on MCF7 [1]; 13.4% with MCF7 [2]; 30.32% in the data set with MCF7 [3]; 51.38% in the data set on MCF7 [4]; 17.15% in the data set on MCF7 [5]; 30.33% in the data set on MCF7 [6]. For the same compound, the Activity with MCF7 [7] is 95%; in the data set with MCF7 [8], 1.29%; in the data set with MCF7 [9] it was 3.38%; in the data set with MCF7 [10] it was 0.33%; in the data set on MCF7 [11] it was 97.25%; in the data set on MCF7 [12] it was 0.84%. Also, the Activity is 1.49% in the data set on MCF7 [13], 0.42% in the data set on MCF7 [14], 0.61 µmol/mL in the data set on Mus musculus [18] and 0.6 µmol/mL in the data set on Mus musculus [19]. The result in the data set with MCF7 [15], in the data set with MCF7 [16] and with MCF7 [17] was Active.
